ChEMBL document CHEMBL4145576, “Isolation, Synthesis, and Antisepsis Effects of a C-Methylcoumarinochromone Isolated from Abronia nana Cell Culture” (J Nat Prod, 2018)
Calls of active or inactive are those of the source.

Key:
Beta-secretase 1 = Beta-secretase 1 (Homo sapiens, UniProt P56817); test: Inhibition of recombinant human BACE1 using RhEVNLDAEFK-Quencher as substrate after 60 mins by fluorescence assay
Mus musculus [1] = test: Antisepsis activity in C57BL/6 mouse CLP surgery model assessed as inhibition of HMGB1-induced leukocyte migration into peritoneal cavity at 28 to 56 ug/kg, iv; format: functional, organism-based
Method in brief: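 Mice given HMGB1 (2 μg/mouse) iv for 16 h, then compound (28 or 56 μg/kg) for 6 h. Peritoneal cavity washed with 5 mL saline after 6 h. Fluid diluted in Türk's solution (0.01% crystal violet, 3% acetic acid). Leukocytes counted by light microscopy.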

[2] = biological target: T1, High mobility group protein B1 (Homo sapiens) (UniProt P09429); test: Inhibition of HMGB1-mediated VCAM-1 expression level in HUVEC at 0.1 to 1 uM after 6 hrs by ELISA; format: cell-based
T1 sequence (whole entry): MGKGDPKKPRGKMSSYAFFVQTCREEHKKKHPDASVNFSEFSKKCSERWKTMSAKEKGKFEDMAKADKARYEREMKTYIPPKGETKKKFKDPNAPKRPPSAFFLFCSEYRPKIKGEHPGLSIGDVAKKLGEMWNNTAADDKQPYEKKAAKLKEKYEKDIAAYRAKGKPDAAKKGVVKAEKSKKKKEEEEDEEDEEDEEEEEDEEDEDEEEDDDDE
Method in brief: (§1)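 Confluent HUVECs treated with HMGB1 (1 μg/mL, 16 h), then compound (0–1 μM) for 6 h. Cells fixed in 1% paraformaldehyde and probed with anti-VCAM-1, ICAM-1 or E-selectin (1:50, 1 h, 37 °C). Peroxidase anti-mouse IgG (1:2000) added, developed with o-phenylenediamine, read at 490 nm.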

[3] = biological target: T1, High mobility group protein B1 (Homo sapiens); test: Inhibition of HMGB1-mediated ICAM-1 expression level in HUVEC at 0.1 to 1 uM after 6 hrs by ELISA; format: cell-based; method in brief: as §1
Mus musculus [4] = test: Antisepsis activity in C57BL/6 mouse assessed as inhibition of CLP-induced IL-6 level in blood at 28 to 56 ug/kg, iv at 12 and 50 hrs post CLP surgery by ELISA; format: functional, organism-based
Method in brief: (§2)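 Male C57BL/6 mice underwent CLP and received compound iv (28 or 56 μg/kg) at 12 and 50 h after CLP. Animals bled out. AST, ALT, BUN, creatinine and LDH measured in plasma/serum with biochemical kits. IL-1β, IL-6, IL-10, MCP-1 and TNF-α measured by ELISA. Means ± SD of five independent experiments.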

Mus musculus [5] = test: Antisepsis activity in C57BL/6 mouse CLP surgery model assessed as reduction in bacterial burden in peritoneal lavage fluid at 28 to 56 ug/kg, iv measured after 24 hrs; format: functional, organism-based
Method in brief: (§3)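 Male C57BL/6 mice (27 g) underwent CLP: cecum ligated 5 mm from tip and punctured once with a 22-gauge needle. Peritoneal lavage fluid and blood collected 24 h after CLP and centrifuged. Diluted samples plated on 5% sheep blood agar at 37 °C for 24 h, then CFUs counted; n = 10.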

Mus musculus [6] = test: Antisepsis activity in C57BL/6 mouse assessed as inhibition of CLP-induced blood urea nitrogen level in plasma at 28 to 56 ug/kg, iv at 12 and 50 hrs post CLP surgery; format: functional, organism-based; method in brief: as §2
Mus musculus [7] = test: Antisepsis activity in C57BL/6 mouse assessed as inhibition of CLP-induced ALT level in plasma at 28 to 56 ug/kg, iv at 12 and 50 hrs post CLP surgery; format: functional, organism-based; method in brief: as §2
[8] = biological target: T1, High mobility group protein B1 (Homo sapiens); test: Inhibition of HMGB1-induced TLR4 expression level in HUVEC at 0.1 to 1 uM after 6 hrs by ELISA; format: cell-based
Method in brief: (§4)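 Confluent HUVECs activated with HMGB1 (1 μg/mL, 16 h), then incubated with compound for 6 h. Surface TLR2, TLR4 and RAGE determined by cell-based ELISA with specific antibodies.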

HUVEC [9] = test: Effect on barrier integrity in HUVEC at 1 uM after 6 hrs by spectrophotometric method; format: ADME, cell-based; conditions: human
Method in brief: (§5)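 HUVECs (5 × 10^4 cells/well) grown 3 days on 3 μm Transwells to confluence. Monolayers exposed to LPS (100 ng/mL, 4 h) or HMGB1 (1 μg/mL, 16 h), or left unstimulated, then treated with compound for 6 h. Flux of albumin-bound Evans blue measured spectrophotometrically.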

Mus musculus [10] = test: Antisepsis activity in C57BL/6 mouse assessed as inhibition of CLP-induced death at 56 ug/kg, iv measured 12 hrs post CLP; format: functional, organism-based
[11] = biological target: T1, High mobility group protein B1 (Homo sapiens); test: Inhibition of HMGB1-mediated human neutrophil adhesion in HUVEC after 6 hrs by ELISA; format: cell-based
Method in brief: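 HUVEC monolayers treated with HMGB1 (1 μg/mL, 16 h), then compound (0–1 μM) for 6 h. Human neutrophils (1.5 × 10^6 cells/mL) labelled with Vybrant DiD dye and added to the washed monolayers. Adhesion measured by fluorescence.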

HUVEC [12] = test: Cytotoxicity against HUVEC assessed as reduction in cell viability up to 5 uM after 48 hrs by MTT assay; format: cell-based; conditions: human
Method in brief: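 HUVECs (passage 3–5; 5 × 10^3 cells/well) seeded for 24 h, then exposed to compound for 48 h. MTT (1 mg/mL) added for 4 h. Formazan dissolved in DMSO and read at 540 nm.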

Mus musculus [13] = test: Antisepsis activity in C57BL/6 mouse assessed as inhibition of CLP-induced AST level in plasma at 28 to 56 ug/kg, iv at 12 and 50 hrs post CLP surgery; format: functional, organism-based; method in brief: as §2
[14] = biological target: T1, High mobility group protein B1 (Homo sapiens); test: Inhibition of HMGB1-mediated p38 MAPK phosphorylation in HUVEC at 0.1 to 1 uM after 6 hrs by ELISA; format: cell-based
Method in brief: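 HUVECs activated with HMGB1 (1 μg/mL, 16 h), then treated with compound for 6 h. Phospho-p38 MAPK measured by ELISA kit.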

Mus musculus [15] = test: Antisepsis activity in C57BL/6 mouse assessed as inhibition of CLP-induced TNFalpha level in blood at 28 to 56 ug/kg, iv at 12 and 50 hrs post CLP surgery by ELISA; format: functional, organism-based; method in brief: as §2
[16] = biological target: T1, High mobility group protein B1 (Homo sapiens); test: Inhibition of HMGB1-induced RAGE expression level in HUVEC at 0.1 to 1 uM after 6 hrs by ELISA; format: cell-based; method in brief: as §4
Mus musculus [17] = test: Antisepsis activity in C57BL/6 mouse assessed as inhibition of CLP-induced IL-10 level in blood at 28 to 56 ug/kg, iv at 12 and 50 hrs post CLP surgery by ELISA; format: functional, organism-based; method in brief: as §2
Mus musculus [18] = test: Antisepsis activity in C57BL/6 mouse assessed as inhibition of CLP-induced MCP1 level in blood at 28 to 56 ug/kg, iv at 12 and 50 hrs post CLP surgery by ELISA; format: functional, organism-based; method in brief: as §2
[19] = biological target: T1, High mobility group protein B1 (Homo sapiens); test: Inhibition of HMGB1-induced TLR2 expression level in HUVEC at 0.1 to 1 uM after 6 hrs by ELISA; format: cell-based; method in brief: as §4
Mus musculus [20] = test: Antisepsis activity in C57BL/6 mouse assessed as inhibition of CLP-induced mortality at 56 ug/kg, iv administered twice daily at 12 and 50 hrs post CLP measured every 6 hrs post CLP for 150 hrs (reference value: 40%); format: functional; conditions: C57BL/6, iv
Mus musculus [21] = test: Antisepsis activity in C57BL/6 mouse assessed as inhibition of CLP-induced IL-1beta level in blood at 28 to 56 ug/kg, iv at 12 and 50 hrs post CLP surgery by ELISA; format: functional, organism-based; method in brief: as §2
Lipopolysaccharide (LPS) = test: Inhibition of bacterial LPS-mediated disruption of barrier integrity in HUVEC by measuring flux of albumin-bound evans blue after 6 hrs by spectrophotometric method; format: cell-based; conditions: Bacteria; method in brief: as §5
Mus musculus [22] = test: Antisepsis activity in C57BL/6 mouse assessed as inhibition of CLP-induced lactate dehydrogenase level in plasma at 28 to 56 ug/kg, iv at 12 and 50 hrs post CLP surgery; format: functional, organism-based; method in brief: as §2
[23] = biological target: T1, High mobility group protein B1 (Homo sapiens); test: Inhibition of HMGB1-mediated disruption of barrier integrity in HUVEC by measuring flux of albumin-bound evans blue after 6 hrs by spectrophotometric method; format: cell-based; method in brief: as §5
[24] = biological target: T1, High mobility group protein B1 (Homo sapiens); test: Inhibition of HMGB1-mediated human neutrophil migration in HUVEC after 6 hrs by crystal violet staining based microscopy; format: cell-based
Method in brief: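 HUVECs (6 × 10^4 cells/well) grown 3 days on 8 μm Transwells, then treated with HMGB1 (1 μg/mL, 16 h) and compound for 6 h before cells added to the upper chamber. Migrated cells fixed in 8% glutaraldehyde and stained with 0.25% crystal violet. Nine 200× fields per well counted; run in duplicate; migration index.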

HUVEC [25] = test: Effect on HMGB1 release in HUVEC at > 0.2 uM after 6 hrs by ELISA; format: ADME, cell-based; conditions: human
Mus musculus [26] = test: Antisepsis activity in C57BL/6 mouse assessed as inhibition of HMGB1-induced vascular hyperpermeability by measuring amount of evans blue in the peritoneal washings at 28 to 56 ug/kg, iv pretreated with HMGB1 for 16 hrs followed by compound treatment measured after 6 hrs […]; format: functional, organism-based
Method in brief: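 Mice given iv HMGB1 (2 μg/mouse) for 16 h, then compound (28 or 56 μg/kg) for 6 h. 1% Evans blue in saline injected iv; mice killed 30 min later. Peritoneal washings (5 mL saline) centrifuged at 200g for 10 min and read at 650 nm. Dye leak read from a standard curve as μg/mouse; n = 5.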

Mus musculus [27] = test: Antisepsis activity in C57BL/6 mouse CLP surgery model assessed as reduction in bacterial burden in blood at 28 to 56 ug/kg, iv measured after 24 hrs; format: functional, organism-based; method in brief: as §3
[28] = biological target: T1, High mobility group protein B1 (Homo sapiens); test: Inhibition of HMGB1-mediated E-selectin expression level in HUVEC at 0.1 to 1 uM after 6 hrs by ELISA; format: cell-based; method in brief: as §1
Mus musculus [29] = test: Antisepsis activity in C57BL/6 mouse assessed as inhibition of CLP-induced creatinine level in plasma at 28 to 56 ug/kg, iv at 12 and 50 hrs post CLP surgery; format: functional, organism-based; method in brief: as §2
[30] = biological target: T1, High mobility group protein B1 (Homo sapiens); test: Inhibition of LPS-induced HMGB1 release in HUVEC at > 0.2 uM pretreated with bacterial LPS for 16 hrs followed by compound treatment measured after 6 hrs by ELISA; format: cell-based
Mus musculus [31] = test: Antisepsis activity in C57BL/6 mouse assessed as inhibition of CLP-induced HMGB1 release in serum at 28 to 56 ug/kg, iv administered 12 hrs post CLP challenge by ELISA; format: functional, organism-based
Method in brief: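 Male C57BL/6 mice underwent CLP and received compound iv (28 or 56 μg/kg) 12 h later; n = 5. Mice killed 24 h after CLP. Serum HMGB1 measured by ELISA.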

Sequence of Beta-secretase 1 (P56817 whole entry): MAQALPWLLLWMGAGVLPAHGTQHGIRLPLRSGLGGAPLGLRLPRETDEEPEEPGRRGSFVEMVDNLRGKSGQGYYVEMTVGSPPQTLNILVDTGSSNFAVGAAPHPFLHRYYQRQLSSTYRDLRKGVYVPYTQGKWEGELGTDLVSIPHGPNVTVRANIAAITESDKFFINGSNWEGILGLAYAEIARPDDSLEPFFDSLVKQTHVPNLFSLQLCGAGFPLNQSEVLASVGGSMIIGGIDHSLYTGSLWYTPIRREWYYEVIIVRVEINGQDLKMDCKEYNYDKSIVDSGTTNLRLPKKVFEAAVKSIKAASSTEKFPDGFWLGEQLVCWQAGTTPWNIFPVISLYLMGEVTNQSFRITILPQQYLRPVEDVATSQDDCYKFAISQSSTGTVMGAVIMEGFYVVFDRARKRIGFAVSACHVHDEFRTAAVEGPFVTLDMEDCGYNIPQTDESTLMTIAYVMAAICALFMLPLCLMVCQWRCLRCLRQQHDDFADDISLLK

Cc1c(O)cc2oc3c(c(=O)c2c1O)-c1ccc(O)cc1OC3O (stereo not drawn) [BOERAVINONE E]
5.6 µM: IC50 (Beta-secretase 1)

Cc1c(O)cc2oc3oc4ccccc4c3c(=O)c2c1O
Non-Toxic: Activity (HUVEC [9]) | Activity (HUVEC [12]) | Activity (HUVEC [25])
active: inhibition (Mus musculus [1]) | inhibition [2] | inhibition [3] | inhibition (Mus musculus [4]) | Activity (Mus musculus [5]) | inhibition (Mus musculus [6]) | inhibition (Mus musculus [7]) | inhibition [8] | inhibition [11] Dose-dependent effect | inhibition (Mus musculus [13]) | inhibition [14] | inhibition (Mus musculus [15]) | inhibition [16] | inhibition (Mus musculus [17]) | inhibition (Mus musculus [18]) | inhibition [19] | inhibition (Mus musculus [21]) | inhibition (Lipopolysaccharide (LPS)) Dose-dependent effect | inhibition (Mus musculus [22]) | inhibition [23] Dose-dependent effect | inhibition [24] Dose-dependent effect | inhibition (Mus musculus [26]) | Activity (Mus musculus [27]) | inhibition [28] | inhibition (Mus musculus [29]) | inhibition [30] | inhibition (Mus musculus [31])
inactive: inhibition (Mus musculus [10])
60%: mortality at 0.056 mg/kg (Mus musculus [20])
